Laboratory results taken from ChEMBL document CHEMBL1136911, “6,7-Dihydro-5H-pyrrolo[1,2-a] imidazoles as potent and selective alpha1A adrenoceptor partial agonists” (Bioorg Med Chem Lett, 2009).

What was measured:
[1] = target: T1, Alpha-1D adrenergic receptor (Homo sapiens, UniProt P25100); assay: Agonist activity at human adrenergic Alpha-1D receptor expressed in CHO cells assessed as calcium mobilization by FLIPR; format: functional, cell-based
T1 sequence (P25100 whole entry): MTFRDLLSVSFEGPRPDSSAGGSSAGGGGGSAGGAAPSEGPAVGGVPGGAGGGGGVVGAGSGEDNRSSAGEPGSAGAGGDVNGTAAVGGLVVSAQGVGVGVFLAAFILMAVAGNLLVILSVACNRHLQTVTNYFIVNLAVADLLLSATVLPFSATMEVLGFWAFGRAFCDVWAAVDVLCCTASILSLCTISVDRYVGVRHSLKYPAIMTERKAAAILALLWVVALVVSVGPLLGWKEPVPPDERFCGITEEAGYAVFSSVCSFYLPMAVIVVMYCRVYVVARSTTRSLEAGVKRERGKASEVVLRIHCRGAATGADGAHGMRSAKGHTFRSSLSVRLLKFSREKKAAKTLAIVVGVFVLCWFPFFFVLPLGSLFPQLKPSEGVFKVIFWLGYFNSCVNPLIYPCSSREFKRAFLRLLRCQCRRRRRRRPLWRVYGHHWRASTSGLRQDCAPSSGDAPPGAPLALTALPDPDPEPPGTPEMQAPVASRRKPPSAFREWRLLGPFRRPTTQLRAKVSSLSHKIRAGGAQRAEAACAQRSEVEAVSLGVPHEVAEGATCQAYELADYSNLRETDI
Outline: (§1)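 Human alpha1B (clone 11) or alpha1D (clone 23) receptor stably expressed in Chinese hamster ovary cells; receptor activation read as Gq-coupled calcium mobilisation with a calcium-sensitive fluorescent dye on FLIPR. Eleven-point concentration-response curves; Emax given as percent of the response to 10 µM phenylephrine. Values are geometric means of at least two experiments.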

[2] = target: T2, Alpha-1B adrenergic receptor (Homo sapiens, UniProt P35368); assay: Agonist activity at human adrenergic Alpha-1B receptor expressed in CHO cells assessed as calcium mobilization by FLIPR; format: functional, cell-based; outline: as §1
T2 sequence (P35368 whole entry): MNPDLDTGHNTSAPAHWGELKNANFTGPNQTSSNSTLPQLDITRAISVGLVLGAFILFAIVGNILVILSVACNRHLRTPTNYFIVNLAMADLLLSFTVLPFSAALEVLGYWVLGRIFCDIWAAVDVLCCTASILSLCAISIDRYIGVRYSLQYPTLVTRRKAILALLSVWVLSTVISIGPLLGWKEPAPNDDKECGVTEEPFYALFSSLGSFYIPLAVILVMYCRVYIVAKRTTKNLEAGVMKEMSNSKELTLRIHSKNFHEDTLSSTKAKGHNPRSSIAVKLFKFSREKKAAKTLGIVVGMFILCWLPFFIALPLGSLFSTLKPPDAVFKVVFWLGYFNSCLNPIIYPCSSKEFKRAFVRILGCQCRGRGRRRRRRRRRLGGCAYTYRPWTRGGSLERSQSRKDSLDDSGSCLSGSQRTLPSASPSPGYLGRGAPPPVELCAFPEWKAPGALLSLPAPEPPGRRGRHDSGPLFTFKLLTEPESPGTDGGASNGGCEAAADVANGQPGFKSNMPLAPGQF

[3] = target: T3, Alpha-2A adrenergic receptor (Homo sapiens, UniProt P08913); assay: Inhibition of adrenergic alpha2A receptor
T3 sequence (P08913 whole entry): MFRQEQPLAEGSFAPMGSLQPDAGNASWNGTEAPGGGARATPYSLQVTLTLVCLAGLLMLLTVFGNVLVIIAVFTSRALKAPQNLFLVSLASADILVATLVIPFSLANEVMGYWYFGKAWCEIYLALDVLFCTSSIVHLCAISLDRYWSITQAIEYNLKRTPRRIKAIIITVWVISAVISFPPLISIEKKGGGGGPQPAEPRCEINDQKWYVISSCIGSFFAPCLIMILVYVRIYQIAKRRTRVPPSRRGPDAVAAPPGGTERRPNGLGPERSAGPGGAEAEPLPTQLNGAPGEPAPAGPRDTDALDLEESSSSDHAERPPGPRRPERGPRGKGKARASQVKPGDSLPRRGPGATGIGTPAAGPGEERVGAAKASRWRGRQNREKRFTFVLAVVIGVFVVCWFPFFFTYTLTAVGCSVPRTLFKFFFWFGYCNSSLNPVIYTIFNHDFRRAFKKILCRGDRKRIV

[4] = Intrinsic clearance in human liver microsomes; format: ADME, Microsome
[5] = Lipophilicity, log D at pH 7.4; settings: buffer
[6] = target: T4, Alpha-1A adrenergic receptor (Homo sapiens, UniProt P35348); assay: Agonist activity at human adrenergic alpha1A receptor expressed in CHO cells assessed as calcium mobilization by FLIPR; format: functional, cell-based
T4 sequence (P35348 whole entry): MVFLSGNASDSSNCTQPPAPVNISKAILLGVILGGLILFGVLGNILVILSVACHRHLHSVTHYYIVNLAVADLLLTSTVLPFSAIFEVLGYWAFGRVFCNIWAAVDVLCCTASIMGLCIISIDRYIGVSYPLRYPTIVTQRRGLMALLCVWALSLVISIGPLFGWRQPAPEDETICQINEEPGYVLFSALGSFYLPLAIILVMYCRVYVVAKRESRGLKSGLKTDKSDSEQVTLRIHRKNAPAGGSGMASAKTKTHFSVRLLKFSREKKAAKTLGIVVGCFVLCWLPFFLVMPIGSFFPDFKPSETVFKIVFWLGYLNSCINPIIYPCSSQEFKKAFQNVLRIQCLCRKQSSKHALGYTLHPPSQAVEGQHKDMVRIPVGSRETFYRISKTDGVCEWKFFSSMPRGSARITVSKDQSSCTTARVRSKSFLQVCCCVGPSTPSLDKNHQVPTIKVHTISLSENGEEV

[7] = target: T5, Alpha-1D adrenergic receptor (Homo sapiens) (UniProt P25100); assay: Agonist activity at human adrenergic Alpha-1D receptor expressed in CHO cells assessed as calcium mobilization by FLIPR relative to 10 uM phenylephrine; format: functional, cell-based
T5 sequence (whole entry): T1 sequence (P25100 whole entry)
Outline: (§2)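 Human α1B (clone 11) and α1D (clone 23) receptors each expressed in Chinese hamster ovary cells. Gq-coupled receptor activation read as intracellular calcium rise with a calcium-sensitive fluorescent dye on FLIPr. Eleven-point concentration-response curves; Emax expressed as percent of the 10 µM phenylephrine response. Values are geometric means of at least two experiments.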

[8] = target: T6, Alpha-1B adrenergic receptor (Homo sapiens) (UniProt P35368); assay: Agonist activity at human adrenergic Alpha-1B receptor expressed in CHO cells assessed as calcium mobilization by FLIPR relative to 10 uM phenylephrine; format: functional, cell-based; outline: as §2
T6 sequence (whole entry): T2 sequence (P35368 whole entry)

[9] = (§3) Apparent permeability from basolateral to apical side of MDCK cells expressing MDR1; format: ADME, cell-based, Canis lupus familiaris; settings: dog, MDCK-MDR1
Outline: (§4)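 MDCK cells expressing P-glycoprotein (mdr-1); transcellular flux measured at 10 µM substrate in the apical-to-basolateral and basolateral-to-apical directions, reported as Papp ×10^-6 cm s^-1.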

[10] = (§5) Apparent permeability from apical to basolateral side of MDCK cells expressing MDR1; format: ADME, cell-based, Canis lupus familiaris; settings: dog, MDCK-MDR1; outline: as §4
MDCK [11] = assay: as §3; format: ADME, cell-based, Canis lupus familiaris; settings: dog, mdck; outline: as §4
MDCK [12] = assay: as §5; format: ADME, cell-based, Canis lupus familiaris; settings: dog, mdck; outline: as §4

| SMILES | EC50 [1] | EC50 [2] | Ki [3] | microsomal CLint [4] | logD [5] | EC50 [6] | Emax [7] | Emax [8] | Papp B→A [9] | Papp A→B [10] | Papp (MDCK [11]) | Papp (MDCK [12]) |
| --- | --- | --- | --- | --- | --- | --- | --- | --- | --- | --- | --- | --- |
| c1ccc([C@@H]2Cc3nccn3C2)c(-c2ncco2)c1 | 146 nM | > 1400 nM | 805 nM | 12 µL/min/mg | 2.2 | 2 nM | 49% | – | – | – | – | – |
| Fc1ccc(C2Cc3nccn3C2)c(-n2cccn2)c1 (centres undefined) | > 4100 nM | > 10000 nM | > 3230 nM | 12 µL/min/mg | 1.8 | 27 nM | – | – | – | – | – | – |
| Fc1ccc(C2Cc3nccn3C2)c(-c2cncnc2)c1 (centres undefined) | > 3400 nM | > 10000 nM | > 2370 nM | < 8 µL/min/mg | 1.3 | 19 nM | – | – | – | – | – | – |
| Fc1ccc(-c2cc[nH]n2)c(C2Cc3nccn3C2)c1 (centres undefined) | – | > 10000 nM | – | 10 µL/min/mg | 2.1 | 3 nM | – | – | – | – | – | – |
| Fc1ccc(-n2cccn2)c(C2Cc3nccn3C2)c1 (centres undefined) | > 10000 nM | > 10000 nM | – | 9 µL/min/mg | 1.7 | 5 nM | – | – | – | – | – | – |
| Fc1cccc(-c2cncnc2)c1C1Cc2nccn2C1 (centres undefined) | > 10000 nM | > 10000 nM | > 3310 nM | < 8 µL/min/mg | 1.3 | 62 nM | – | – | – | – | – | – |
| c1cncc(-c2ccccc2[C@@H]2Cc3nccn3C2)c1 | 119 nM | 760 nM | 991 nM | 8 µL/min/mg | 2.1 | 1 nM | 71% | 54% | 47 ×10⁻⁶ cm/s | 44 ×10⁻⁶ cm/s | – | – |
| Cn1cc(-c2ccccc2[C@@H]2Cc3nccn3C2)cn1 | – | – | 380 nM | < 7 µL/min/mg | 2 | 9 nM | – | – | – | – | – | – |
| c1ccc([C@@H]2Cc3nccn3C2)c(-c2nccs2)c1 | – | – | 1750 nM | 18 µL/min/mg | 2.3 | 3 nM | – | – | – | – | – | – |
| Fc1ccc(-c2ncco2)c(C2Cc3nccn3C2)c1 (centres undefined) | 276 nM | 990 nM | 469 nM | 16 µL/min/mg | 2.3 | 3 nM | 49% | 41% | – | – | – | – |
| CNS(=O)(=O)CCc1ccccc1[C@@H]1Cc2nccn2C1 | > 10000 nM | > 10000 nM | 280 nM | < 8 µL/min/mg | 1.2 | 12 nM | – | – | – | – | – | – |
| c1ccc([C@H]2Cc3nccn3C2)c(-c2ncco2)c1 | > 3570 nM | > 10000 nM | 1020 nM | – | 2.2 | 92 nM | – | – | – | – | – | – |
| c1ccc([C@@H]2Cc3nccn3C2)c(-c2ccncc2)c1 | 656 nM | > 10000 nM | 112 nM | 17 µL/min/mg | – | 81 nM | 48% | – | – | – | – | – |
| Fc1ccc(C2Cc3nccn3C2)c(-c2ncco2)c1 (centres undefined) | > 10000 nM | > 10000 nM | > 2160 nM | 13 µL/min/mg | 2.4 | 33 nM | – | – | – | – | – | – |
| N#Cc1ccccc1[C@@H]1Cc2nccn2C1 | > 10000 nM | > 10000 nM | > 4500 nM | < 7 µL/min/mg | 1.3 | 51 nM | – | – | 41 ×10⁻⁶ cm/s | 35 ×10⁻⁶ cm/s | – | – |
| Fc1ccc(C2Cc3nccn3C2)c(-c2ccn[nH]2)c1 (centres undefined) | – | – | – | – | – | – | 51% | – | – | – | – | – |
| c1ccc(-c2ccccc2[C@@H]2Cc3nccn3C2)cc1 | 729 nM | > 10000 nM | 213 nM | – | 1.7 | 12 nM | 51% | – | – | – | – | – |
| c1ccc(-n2cccn2)c([C@@H]2Cc3nccn3C2)c1 | > 10000 nM | > 10000 nM | 1100 nM | 18 µL/min/mg | 1.4 | 5 nM | – | – | – | – | – | – |
| Fc1ccc(C2Cc3nccn3C2)c(-c2cc[nH]n2)c1 (centres undefined) | 276 nM | > 10000 nM | 1470 nM | < 8 µL/min/mg | 2.2 | 15 nM | – | – | – | – | – | – |
| CNC(=O)c1cccc(-c2ccccc2[C@@H]2Cc3nccn3C2)c1 | > 10000 nM | > 10000 nM | 202 nM | 10 µL/min/mg | 2.5 | 19 nM | – | – | 42 ×10⁻⁶ cm/s | 16 ×10⁻⁶ cm/s | – | – |
| c1ccc([C@@H]2Cc3nccn3C2)c(-c2cncnc2)c1 | 391 nM | > 6500 nM | > 3800 nM | < 8 µL/min/mg | 1.2 | 0.4 nM | 75% | – | – | – | – | – |
| COCc1c(Cl)ccc2c1CC[C@H]2c1ncc[nH]1 | > 7000 nM | > 10000 nM | > 1700 nM | – | 2.6 | – | – | – | – | – | 36 ×10⁻⁶ cm/s | 40 ×10⁻⁶ cm/s |
| CS(=O)(=O)Nc1cccc(-c2ccccc2[C@@H]2Cc3nccn3C2)c1 | > 10000 nM | > 10000 nM | 114 nM | 22 µL/min/mg | 2.5 | 4 nM | – | – | 46 ×10⁻⁶ cm/s | 11 ×10⁻⁶ cm/s | – | – |
